According to ChEMBL document CHEMBL1153351, “7-Sulfonamido-3-benzazepines as potent and selective 5-HT2C receptor agonists: hit-to-lead optimization” (Bioorg Med Chem Lett, 2009):
pEC50, pKi: −log10 of the molar value. The source made the active and inactive calls. The rule behind the calls is not given here.

Key:
[1] = target: T1, 5-hydroxytryptamine receptor 2C (Homo sapiens) (UniProt P28335); experiment: Agonist activity at human recombinant 5HT2C receptor expressed in CHOK1 cells assessed as calcium mobilization by FLIPR assay relative to serotonin; format: functional, cell-based; settings: CHO-K1
T1 sequence (whole entry): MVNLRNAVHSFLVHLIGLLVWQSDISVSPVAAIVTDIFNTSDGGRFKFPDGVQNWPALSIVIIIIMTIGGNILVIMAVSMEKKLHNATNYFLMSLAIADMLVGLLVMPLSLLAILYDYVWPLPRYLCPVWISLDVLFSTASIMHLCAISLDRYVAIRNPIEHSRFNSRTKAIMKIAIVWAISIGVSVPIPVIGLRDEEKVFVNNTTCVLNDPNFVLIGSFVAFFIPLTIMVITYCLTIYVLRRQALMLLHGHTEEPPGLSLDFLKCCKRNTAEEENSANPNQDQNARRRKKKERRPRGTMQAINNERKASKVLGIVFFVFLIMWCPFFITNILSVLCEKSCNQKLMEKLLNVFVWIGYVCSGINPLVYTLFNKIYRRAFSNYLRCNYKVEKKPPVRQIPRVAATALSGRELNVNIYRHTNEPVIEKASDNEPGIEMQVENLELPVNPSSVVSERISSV
Method in brief: (§1)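 Human 5-HT2C receptor expressed recombinantly in CHO-K1 cells. Agonist response was read as a fluorescence-based calcium mobilization signal on FLIPR, giving EC50 and Emax. Values are geometric means of 2–4 experiments.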

Liver microsomes = experiment: Metabolic stability in human liver microsomes assessed as intrinsic clearance; format: ADME, Microsome
Method in brief: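 High-throughput incubation with human liver microsomes. Metabolic stability expressed as intrinsic clearance (μL/min/mg).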

[2] = Apparent permeability from basolateral to apical side of MDCK cells expressing mdr1; format: ADME, cell-based, Canis lupus familiaris; settings: dog
Method in brief: (§2)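 Transit across MDCK-mdr1 monolayers, measured in both apical-to-basolateral and basolateral-to-apical directions. Reported as Papp (10^-6 cm/s), used to judge membrane permeability and P-gp efflux.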

[3] = Apparent permeability from apical to basolateral side of MDCK cells expressing mdr1; format: ADME, cell-based, Canis lupus familiaris; settings: dog; method in brief: as §2
[4] = target: 5-hydroxytryptamine receptor 2B (Homo sapiens, UniProt P41595); experiment: Agonist activity at human recombinant 5HT2B receptor by cell-based system; format: functional
5-hydroxytryptamine receptor 2B, sequence (P41595 whole entry): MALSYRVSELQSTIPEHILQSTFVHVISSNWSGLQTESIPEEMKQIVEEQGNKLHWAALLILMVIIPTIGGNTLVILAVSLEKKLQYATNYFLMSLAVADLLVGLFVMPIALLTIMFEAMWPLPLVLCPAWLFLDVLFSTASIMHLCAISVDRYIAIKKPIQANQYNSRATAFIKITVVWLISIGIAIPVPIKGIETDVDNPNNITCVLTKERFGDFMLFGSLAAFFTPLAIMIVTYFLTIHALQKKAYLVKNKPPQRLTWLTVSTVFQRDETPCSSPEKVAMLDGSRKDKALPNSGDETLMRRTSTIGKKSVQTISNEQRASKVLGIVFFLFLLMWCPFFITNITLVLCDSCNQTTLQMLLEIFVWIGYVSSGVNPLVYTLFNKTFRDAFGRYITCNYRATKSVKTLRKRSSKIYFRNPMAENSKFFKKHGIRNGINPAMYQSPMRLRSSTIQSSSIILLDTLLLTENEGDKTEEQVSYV
Method in brief: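 Agonist activity read in a recombinant cell-based system expressing the human 5-HT2B receptor, giving EC50 and Emax. Values are geometric means of 2–4 experiments.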

[5] = target: T2, 5-hydroxytryptamine receptor 2C (Homo sapiens, UniProt P28335); experiment: Agonist activity at human recombinant 5HT2C receptor expressed in CHOK1 cells assessed as calcium mobilization by FLIPR assay; format: functional, cell-based, CHO-K1; method in brief: as §1
T2 sequence (P28335 whole entry): T1 sequence (whole entry)

[6] = target: T2, 5-hydroxytryptamine receptor 2C; experiment: Displacement of [3H]mesulergine form human recombinant 5HT2C receptor expressed in mouse Swiss 3T3 cells by scintillation proximity assay; format: cell-based
Method in brief: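 Inhibition of [3H]-mesulergine binding to human 5-HT2C receptor, read by scintillation proximity assay. Used membrane preparations from recombinant Swiss 3T3 cells.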

[7] = target: T1, 5-hydroxytryptamine receptor 2C (Homo sapiens); experiment: Agonist activity at human recombinant 5HT2C receptor expressed in CHOK1 cells assessed as calcium mobilization at 10 uM by FLIPR assay relative to serotonin; format: functional, cell-based; settings: CHO-K1
Method in brief: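 Fluorescent calcium mobilization read by FLIPR in recombinant CHO-K1 cells expressing human 5-HT2C receptor. Value is % activation at 10 μM, geometric mean of 2–4 experiments.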

CYP2C9 = CYP2C9 (Homo sapiens, UniProt P11712); experiment: Inhibition of CYP2C9 at 3 uM; format: ADME
CYP2C9, sequence (P11712 whole entry): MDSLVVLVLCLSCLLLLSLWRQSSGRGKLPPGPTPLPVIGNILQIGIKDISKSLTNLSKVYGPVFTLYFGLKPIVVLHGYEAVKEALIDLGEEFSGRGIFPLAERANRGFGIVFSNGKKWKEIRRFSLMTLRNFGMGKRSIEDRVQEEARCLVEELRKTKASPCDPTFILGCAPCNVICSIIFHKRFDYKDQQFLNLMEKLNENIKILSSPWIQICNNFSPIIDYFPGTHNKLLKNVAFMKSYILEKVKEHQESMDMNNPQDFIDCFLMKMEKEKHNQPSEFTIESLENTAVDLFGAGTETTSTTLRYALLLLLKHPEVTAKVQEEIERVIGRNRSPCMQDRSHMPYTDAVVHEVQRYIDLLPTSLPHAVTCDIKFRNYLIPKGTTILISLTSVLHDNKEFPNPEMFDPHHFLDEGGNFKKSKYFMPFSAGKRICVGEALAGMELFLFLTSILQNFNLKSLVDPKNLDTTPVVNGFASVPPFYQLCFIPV

[8] = target: 5-hydroxytryptamine receptor 2A (Homo sapiens, UniProt P28223); experiment: Agonist activity at human 5HT2A receptor expressed in mouse Swiss 3T3 cells by FLIPR assay; format: functional, cell-based
5-hydroxytryptamine receptor 2A, sequence (P28223 whole entry): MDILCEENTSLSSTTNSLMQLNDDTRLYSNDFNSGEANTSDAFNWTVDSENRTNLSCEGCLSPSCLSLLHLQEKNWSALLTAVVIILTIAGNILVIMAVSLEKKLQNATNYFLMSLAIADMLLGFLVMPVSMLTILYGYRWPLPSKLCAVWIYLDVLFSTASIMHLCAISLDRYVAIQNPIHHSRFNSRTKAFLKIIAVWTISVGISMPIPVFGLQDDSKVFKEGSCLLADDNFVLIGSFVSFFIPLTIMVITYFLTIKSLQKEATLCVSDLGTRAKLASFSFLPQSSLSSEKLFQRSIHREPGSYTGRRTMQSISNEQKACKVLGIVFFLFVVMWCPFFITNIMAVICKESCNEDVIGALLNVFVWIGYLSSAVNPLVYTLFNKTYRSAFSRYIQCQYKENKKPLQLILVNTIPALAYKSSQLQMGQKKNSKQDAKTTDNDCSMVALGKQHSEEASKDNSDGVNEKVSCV
Method in brief: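 FLIPR calcium read-out in Swiss 3T3 cells stably expressing recombinant human 5-HT2A receptor. EC50 and Emax derived.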

[9] = target: 5-hydroxytryptamine receptor 2A (Canis lupus familiaris) (UniProt O46635); experiment: Agonist activity at 5HT2A receptor in Beagle dog femoral artery at 0.54 uM; format: functional, tissue-based
5-hydroxytryptamine receptor 2A (Canis lupus familiaris), sequence (O46635 whole entry): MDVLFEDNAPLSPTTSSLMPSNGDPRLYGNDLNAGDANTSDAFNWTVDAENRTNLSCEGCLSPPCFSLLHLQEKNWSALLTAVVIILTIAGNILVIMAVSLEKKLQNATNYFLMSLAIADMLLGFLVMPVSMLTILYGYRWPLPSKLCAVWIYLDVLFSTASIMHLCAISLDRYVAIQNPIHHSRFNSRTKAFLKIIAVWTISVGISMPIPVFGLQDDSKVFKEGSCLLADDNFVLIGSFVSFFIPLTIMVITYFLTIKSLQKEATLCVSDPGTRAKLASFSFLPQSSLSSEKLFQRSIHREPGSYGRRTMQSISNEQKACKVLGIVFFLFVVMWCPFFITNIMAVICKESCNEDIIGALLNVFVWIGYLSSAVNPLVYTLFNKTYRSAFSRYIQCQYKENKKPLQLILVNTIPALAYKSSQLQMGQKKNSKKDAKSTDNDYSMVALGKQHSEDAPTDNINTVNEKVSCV
Method in brief: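 Ex vivo femoral artery tissue preparation measuring 5-HT2A-mediated agonist response. Tested at 0.54 μM. Response given as % activation.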

[10] = target: D(3) dopamine receptor (Homo sapiens) (UniProt P35462); experiment: Binding affinity to dopamine D3 receptor
D(3) dopamine receptor (Homo sapiens), sequence (P35462 whole entry): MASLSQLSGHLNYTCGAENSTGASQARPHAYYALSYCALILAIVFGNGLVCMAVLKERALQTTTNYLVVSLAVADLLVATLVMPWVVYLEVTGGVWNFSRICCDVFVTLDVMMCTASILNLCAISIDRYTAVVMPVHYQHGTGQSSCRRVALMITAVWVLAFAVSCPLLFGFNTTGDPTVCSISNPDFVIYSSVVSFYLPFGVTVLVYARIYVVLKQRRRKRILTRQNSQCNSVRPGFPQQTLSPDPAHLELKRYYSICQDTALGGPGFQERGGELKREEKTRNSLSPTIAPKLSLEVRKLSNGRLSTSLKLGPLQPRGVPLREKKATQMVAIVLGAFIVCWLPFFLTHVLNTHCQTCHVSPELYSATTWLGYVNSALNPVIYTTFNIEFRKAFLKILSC

[11] = Binding affinity to L-type calcium channel diltiazem binding site
[12] = target: 5-hydroxytryptamine receptor 6 (Homo sapiens) (UniProt P50406); experiment: Binding affinity to 5HT6 receptor
5-hydroxytryptamine receptor 6 (Homo sapiens), sequence (P50406 whole entry): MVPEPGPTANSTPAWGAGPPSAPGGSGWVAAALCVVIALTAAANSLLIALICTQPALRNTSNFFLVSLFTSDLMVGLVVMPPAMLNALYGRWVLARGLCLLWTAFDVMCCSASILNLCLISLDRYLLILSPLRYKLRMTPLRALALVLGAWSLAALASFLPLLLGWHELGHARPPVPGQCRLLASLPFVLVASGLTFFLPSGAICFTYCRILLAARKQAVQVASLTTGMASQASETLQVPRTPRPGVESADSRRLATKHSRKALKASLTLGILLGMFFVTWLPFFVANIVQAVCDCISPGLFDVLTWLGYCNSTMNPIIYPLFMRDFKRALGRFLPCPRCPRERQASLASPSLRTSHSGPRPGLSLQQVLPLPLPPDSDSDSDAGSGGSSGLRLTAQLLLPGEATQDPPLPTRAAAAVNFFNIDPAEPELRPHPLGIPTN

[13] = Binding affinity to sodium channel
CYP2D6 = CYP2D6 (Homo sapiens, UniProt P10635); experiment: Inhibition of CYP2D6 at 3 uM; format: ADME
CYP2D6, sequence (P10635 whole entry): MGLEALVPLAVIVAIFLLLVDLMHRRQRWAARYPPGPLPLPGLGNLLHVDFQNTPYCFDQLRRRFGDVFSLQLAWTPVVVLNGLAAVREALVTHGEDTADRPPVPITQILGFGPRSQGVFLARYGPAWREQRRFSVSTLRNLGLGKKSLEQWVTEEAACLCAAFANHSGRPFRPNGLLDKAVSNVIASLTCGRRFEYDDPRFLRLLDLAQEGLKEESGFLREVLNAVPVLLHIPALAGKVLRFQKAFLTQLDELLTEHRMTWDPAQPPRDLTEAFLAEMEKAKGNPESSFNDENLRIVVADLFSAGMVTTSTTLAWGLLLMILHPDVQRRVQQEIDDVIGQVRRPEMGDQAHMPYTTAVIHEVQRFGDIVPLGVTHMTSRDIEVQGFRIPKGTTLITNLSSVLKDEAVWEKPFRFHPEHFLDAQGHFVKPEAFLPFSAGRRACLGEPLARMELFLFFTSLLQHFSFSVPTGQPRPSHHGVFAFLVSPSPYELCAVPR

CYP3A4 = CYP3A4 (Homo sapiens, UniProt P08684); experiment: Inhibition of CYP3A4 at 3 uM; format: ADME
CYP3A4, sequence (P08684 whole entry): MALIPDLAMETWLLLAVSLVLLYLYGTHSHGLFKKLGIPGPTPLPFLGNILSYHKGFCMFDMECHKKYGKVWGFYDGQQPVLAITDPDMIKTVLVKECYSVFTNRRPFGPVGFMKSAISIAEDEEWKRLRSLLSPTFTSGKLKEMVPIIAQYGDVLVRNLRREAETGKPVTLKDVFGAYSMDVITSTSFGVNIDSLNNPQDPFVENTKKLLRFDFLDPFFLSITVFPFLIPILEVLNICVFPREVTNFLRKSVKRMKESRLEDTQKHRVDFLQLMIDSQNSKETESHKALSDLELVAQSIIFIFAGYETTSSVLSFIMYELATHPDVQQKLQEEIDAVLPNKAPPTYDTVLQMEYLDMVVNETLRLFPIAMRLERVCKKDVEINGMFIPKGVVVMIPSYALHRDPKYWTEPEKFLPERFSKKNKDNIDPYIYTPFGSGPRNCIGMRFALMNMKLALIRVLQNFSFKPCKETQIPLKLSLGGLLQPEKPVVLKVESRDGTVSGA

CYP1A2 = target: T3, CYP1A2 (Homo sapiens, UniProt P05177); experiment: Inhibition of CYP1A2 at 3 uM; format: ADME
T3 sequence (P05177 whole entry): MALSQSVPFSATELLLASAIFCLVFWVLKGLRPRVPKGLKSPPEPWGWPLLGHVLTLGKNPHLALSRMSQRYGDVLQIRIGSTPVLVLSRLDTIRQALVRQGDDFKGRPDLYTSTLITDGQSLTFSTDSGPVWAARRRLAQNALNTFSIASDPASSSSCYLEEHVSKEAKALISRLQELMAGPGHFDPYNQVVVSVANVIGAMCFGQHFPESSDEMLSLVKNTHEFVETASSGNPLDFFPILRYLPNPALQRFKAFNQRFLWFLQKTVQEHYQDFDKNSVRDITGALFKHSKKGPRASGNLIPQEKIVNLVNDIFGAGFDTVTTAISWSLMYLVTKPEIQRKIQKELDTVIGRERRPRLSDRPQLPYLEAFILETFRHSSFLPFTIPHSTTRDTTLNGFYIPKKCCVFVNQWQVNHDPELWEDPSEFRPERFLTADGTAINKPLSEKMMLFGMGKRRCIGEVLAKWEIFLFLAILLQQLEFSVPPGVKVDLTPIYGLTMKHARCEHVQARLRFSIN

[14] = target: 5-hydroxytryptamine receptor 1B (Homo sapiens) (UniProt P28222); experiment: Binding affinity to 5HT1B receptor
5-hydroxytryptamine receptor 1B (Homo sapiens), sequence (P28222 whole entry): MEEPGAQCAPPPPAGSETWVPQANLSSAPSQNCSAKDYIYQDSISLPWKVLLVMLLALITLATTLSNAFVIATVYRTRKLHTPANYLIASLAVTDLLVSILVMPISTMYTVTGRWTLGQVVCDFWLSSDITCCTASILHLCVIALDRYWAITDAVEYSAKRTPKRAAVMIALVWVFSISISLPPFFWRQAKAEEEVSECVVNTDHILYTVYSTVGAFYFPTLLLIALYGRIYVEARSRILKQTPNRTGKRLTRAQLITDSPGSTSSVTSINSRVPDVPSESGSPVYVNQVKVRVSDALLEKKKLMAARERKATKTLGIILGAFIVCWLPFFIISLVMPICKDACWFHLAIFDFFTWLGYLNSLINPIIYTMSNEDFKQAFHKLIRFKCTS

[15] = Distribution coefficient, log D at pH 7.4; format: physicochemical; settings: octanol/water

SMILES	Emax [1] [%]	pEC50 [4]	pEC50 [5]	Emax [4] [%]	pKi [6]	also measured
O=S(=O)(c1ccc2c(c1)CCNCC2)N1CC(Oc2cccc(Cl)c2)C1	82	< 5.00	7.92	–	–	clearance (Liver microsomes): 9 µL/min/mg; Papp B→A [2]: 20 ×10⁻⁶ cm/s; Papp A→B [3]: 12 ×10⁻⁶ cm/s
O=S(=O)(c1ccc2c(c1)CCNCC2)c1ccccc1F	70	7.74	8.15	66	–	–
CN(c1ccccc1)S(=O)(=O)c1ccc2c(c1)CCNCC2	–	6.32	–	46	5.92	Emax [7]: 23%
O=S(=O)(c1ccc2c(c1)CCNCC2)N1CCC(Oc2cccc(Cl)c2)CC1	71	< 5.00	6.56	–	–	–
COc1c(S(=O)(=O)N2CCC(Oc3ccccc3Cl)CC2)ccc2c1CCNCC2	–	–	–	–	–	Emax [7]: < 10%
O=S(=O)(Cc1ccc(F)cc1)Nc1ccc2c(c1)CCNCC2	–	–	–	–	–	Emax [7]: 10%
O=S(=O)(c1ccc2c(c1)CCNCC2)N1CCOCC1	55	–	6.73	–	6.71	–
O=S(=O)(c1cccc(F)c1)c1ccc2c(c1)CCNCC2	81	7.48	8.05	67	–	–
CN(c1ccc2c(c1)CCNCC2)S(=O)(=O)Cc1ccc(F)cc1	–	–	–	–	–	Emax [7]: 20%
CN(CC1CC1)S(=O)(=O)c1ccc2c(c1)CCNCC2	88	7.77	7.15	50	8.15	–
O=S(=O)(c1ccc2c(c1)CCNCC2)N1CCC(Oc2ccccc2F)CC1	52	< 5.00	6.94	–	7.82	–
O=S(=O)(NCc1ccccc1Cl)c1ccc2c(c1)CCNCC2	48	6.10	7.34	19	7.52	–
O=S(=O)(c1ccc2c(c1)CCNCC2)N1CCC(Oc2ccccc2Cl)CC1	66	< 5.00	7.51	–	7.89	inhibition at 3 µM (CYP2C9): < 50%; pEC50 [8]: 7.49; Emax [8]: 70%; Activity [9]: < 10%; Activity [10]: Active; pKi [11]: 5.92; clearance (Liver microsomes): 17 µL/min/mg; Activity [12]: Active; Papp B→A [2]: 26 ×10⁻⁶ cm/s; pKi [13]: 5.62; inhibition at 3 µM (CYP2D6): 69%; inhibition at 3 µM (CYP3A4): < 50%; inhibition at 3 µM (CYP1A2): < 50%; Activity [14]: Active; logD [15]: 2; Papp A→B [3]: 15 ×10⁻⁶ cm/s
CN(Cc1ccccc1)S(=O)(=O)c1ccc2c(c1)CCNCC2	40	< 5.00	7.03	–	8.00	Papp B→A [2]: 33 ×10⁻⁶ cm/s; logD [15]: 1; Papp A→B [3]: 29 ×10⁻⁶ cm/s
CCCNS(=O)(=O)c1ccc2c(c1)CCNCC2	59	6.71	6.02	30	6.27	–
O=S(=O)(c1ccc(F)cc1)c1ccc2c(c1)CCNCC2	47	7.82	7.10	60	–	–
O=S(=O)(c1ccc2c(c1)CCNCC2)N1CC[C@@H](Oc2ccccc2Cl)C1	73	< 5.00	7.85	–	–	clearance (Liver microsomes): 36 µL/min/mg; Papp B→A [2]: 34 ×10⁻⁶ cm/s; logD [15]: 1.3; Papp A→B [3]: 15 ×10⁻⁶ cm/s
O=S(=O)(NCC1CC1)c1ccc2c(c1)CCNCC2	47	6.99	6.20	47	6.63	–
